TRPC4 potent = allosteric potentiators of mouse TRPC4 channel; actives 0.42% (n = 310,000); B-score at 10 µM; AID 2227; HEK293 TRPC4beta/mu-opioid, DAMGO EC20, Fluo-4 Ca2+ flux; stronger effect = higher value;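 active means B-score of calcium response area above 5 SD of library B-scores, with initial fluorescence ratio within 5 SD of library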;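 further: B-score of integrated fluorescence ratio over time as area under calcium response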
Target sequence (Q9QUQ5 whole entry, looked up): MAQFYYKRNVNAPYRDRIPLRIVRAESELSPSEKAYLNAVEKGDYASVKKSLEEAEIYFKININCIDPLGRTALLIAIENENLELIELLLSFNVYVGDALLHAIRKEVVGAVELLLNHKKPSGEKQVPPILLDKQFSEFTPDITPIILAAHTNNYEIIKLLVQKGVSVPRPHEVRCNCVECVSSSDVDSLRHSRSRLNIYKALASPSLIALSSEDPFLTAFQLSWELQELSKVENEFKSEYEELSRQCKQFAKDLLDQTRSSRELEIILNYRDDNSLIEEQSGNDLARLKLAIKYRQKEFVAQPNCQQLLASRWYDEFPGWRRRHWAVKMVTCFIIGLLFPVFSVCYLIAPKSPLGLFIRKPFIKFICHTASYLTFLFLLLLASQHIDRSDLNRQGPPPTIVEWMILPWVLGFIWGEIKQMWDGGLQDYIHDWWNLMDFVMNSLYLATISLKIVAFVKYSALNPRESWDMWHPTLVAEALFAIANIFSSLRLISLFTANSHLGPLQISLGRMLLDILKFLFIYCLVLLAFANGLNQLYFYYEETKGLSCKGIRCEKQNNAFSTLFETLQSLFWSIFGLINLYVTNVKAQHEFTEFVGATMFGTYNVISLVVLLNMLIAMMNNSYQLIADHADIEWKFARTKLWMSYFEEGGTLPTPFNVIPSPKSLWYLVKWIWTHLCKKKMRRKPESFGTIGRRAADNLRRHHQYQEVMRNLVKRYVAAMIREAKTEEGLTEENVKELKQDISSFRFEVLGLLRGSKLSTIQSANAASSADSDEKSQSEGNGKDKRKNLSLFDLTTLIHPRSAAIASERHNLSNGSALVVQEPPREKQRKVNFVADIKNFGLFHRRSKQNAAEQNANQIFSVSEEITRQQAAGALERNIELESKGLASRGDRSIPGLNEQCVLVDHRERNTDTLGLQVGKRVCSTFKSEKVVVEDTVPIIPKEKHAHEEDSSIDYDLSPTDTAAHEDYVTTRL
TRPC6 act = activators of mouse TRPC6 channel. actives 0.13% (n = 310,000). HEK293-TRPC6 membrane potential dye fluorescence; stronger effect = higher value. Q61143. B-score at 10 µM. AID 2550;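 active means B-score of the integrated fluorescence ratio above library mean plus 3 SD, and starting fluorescence ratio within library mean plus 5 SD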;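 further: higher score means more depolarization so channel activation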
TRPC4 block = inhibitors of mouse TRPC4 channel | actives 0.39% (n = 300,000) | B-score at 10 µM | Q9QUQ5 | HEK293 TRPC4beta/mu-opioid, DAMGO-evoked Fluo4 calcium flux; stronger effect = lower value | AID 2247;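 active means B-score over 3 SD under the library average, no early fluorescence shift, positive overall ratio signal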
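test system = HEK293 cells with stable TRPC4beta plus mu-opioid receptor expression | detection = Fluo4 Ca2+ flux fluorescence | read-out = integrated fluorescence ratio relative to baseline, converted to per-well B score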
TRPC6 inh = blocks the mouse TRPC6 cation channel | HEK293-TRPC6, membrane potential dye, ACh-evoked depolarization; stronger effect = lower value | B-score at 10 µM | actives 1.1% (n = 310,000);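 active means B-score under library mean minus 3 SD, initial fluorescence not abnormally high, positive integrated signal ratio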;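 further: B-score derived from integrated fluorescence ratio over the kinetic read; more negative B-score means stronger inhibition of depolarization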
TRPC4 agonist = activators of mouse TRPC4 channel; HEK293 TRPC4beta/mu-opioid, Fluo4 calcium fluorescence; stronger effect = higher value; actives 0.49% (n = 310,000); B-score at 10 µM;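 active means B-score above 5 SD of library B-scores, and initial fluorescence ratio not above library mean plus 5 SD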;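 further: positive B-score marks a calcium rise read as TRPC4 activation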
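Assay system: HEK293 stable line with TRPC4beta plus mu-opioid receptor. Times: dye 45 min RT, read 110 s. Measured by: kinetic Fluo4 calcium fluorescence. Measure: B score of integrated ratio. Controls: assay buffer as low control, maximal DAMGO as high control.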
* hit, by the source's call; i = inactive. Rows were chosen to be rich in hits. Some 2.3% of all compounds tested hit in one or more screens of this group.

SMILES	TRPC4 potent	TRPC6 act	TRPC4 block	TRPC6 inh	TRPC4 agonist
CCOC(=O)C1(Cc2ccccc2)CCN(Cc2cccc3nccnc23)CC1	i	i	i	i	i
O=C(OC(c1ccccc1)c1nccc2ccccc12)c1cc([N+](=O)[O-])cc([N+](=O)[O-])c1 (centres undefined)	i	i	i	i	i
COc1ccccc1N1CCN(S(=O)(=O)CCNC(=O)c2ccccc2Br)CC1	i	i	i	i	i
COC(=O)N1CCN(c2ccc(C)c(C)c2)CC1	i	i	i	i	i
Cc1nc(C)c(C(=O)N2CCCC(C(=O)c3ccc(Cl)cc3C)C2)s1 (centres undefined)	i	i	i	i	i
O=C(Nc1nnc(-c2ccc3c(c2)CCCC3)o1)c1ccccc1	i	i	i	i	66*
NS(=O)(=O)c1ccc(NC(=O)CSc2nc3ccccc3nc2N2CCOCC2)cc1	i	i	i	i	i
CC(=O)OC1COC(n2c(O)c(N=NC(N)=S)c3ccccc32)C(OC(C)=O)C1OC(C)=O (centres undefined)	i	i	i	i	i
CCOC(=O)c1cnc2c(Cl)cc(Cl)cc2c1NCCOCCO	i	i	i	i	i
NC(=S)N/N=C/c1ccc(-c2cc(Cl)c(Cl)cc2Cl)o1	i	i	i	i	i
Cc1nc(Cl)nc(N(C)c2ccccc2)c1[N+](=O)[O-]	i	i	-6*	i	i
CCOC(=O)c1sc2nc(CSc3ccccc3)nc(NCCN(C)C)c2c1C	i	i	-5*	i	i
C=CCC1(/C=N/O)CCOC(C)(C)C1 (centres undefined)	i	i	i	i	i
CC1CN(C(=S)Nc2ccc(SC(F)F)cc2)CC(C)O1 (centres undefined)	i	i	i	-6.55*	i
O=C(CN1CCN(S(=O)(=O)c2ccccc2)CC1)NCCc1ccccc1	i	i	i	i	i
Cc1[nH]c2ccccc2c1/C=N/NC(=O)CNC(=O)c1ccc2c(c1)OCCO2	i	i	i	i	i
CC1CN(c2nn3c(=O)c4ccccc4nc3c3ccccc23)CC(C)O1 (centres undefined)	i	i	i	i	i
Cc1cccc2nc(CSc3ccc(Cl)cc3)cn12	i	i	-8*	i	i
O=C(C1=C(c2ccccc2)C(=O)c2ccccc2C1=O)c1ccccc1	i	i	i	i	i
Cc1cccc(C(=O)NNC(=S)NC(=O)c2ccccc2)c1	i	i	i	i	173*
CCN(C(=O)c1cnc(NC(C)C)cc1C(F)(F)F)c1ccc(Cl)cc1Cl	i	i	-6*	i	i
COc1ccc(OC)c(-n2c(CNC3CCN(Cc4ccccc4)CC3)nc3ccccc3c2=O)c1	i	i	i	i	73*
COCCCNc1nc2cc(OC)c(OC)cc2c2nc(-c3ccccc3)nn12	i	i	i	i	i
CCOC(=O)Cc1csc(NC(=O)NC2(C(F)(F)F)Oc3ccc(Cl)cc3O2)n1 (centres undefined)	i	i	i	i	i
Nc1nc(SCC(=O)N2CCCCC2)[nH]c(=O)c1NC(=O)c1ccccc1F	i	i	i	i	i
SMILES	TRPC4 potent	TRPC6 act	TRPC4 block	TRPC6 inh	TRPC4 agonist
Cc1onc(-c2ccccc2)c1C(=O)NC(=S)NNC(=O)c1ccccc1O	i	i	i	i	247*
CCCCN(CC)CCCNC(=O)c1csc2c1CCCCC2	i	i	i	i	111*
CCOc1ccc(/C=C/C2=Cc3c(sc(NC(=O)CSc4n[nH]c(N)n4)c3C#N)C(C)(C)C2)cc1	17*	i	i	i	i
OC(CNCCc1ccc(C(F)(F)F)cc1)COc1cccc2ccccc12 (centres undefined)	i	i	i	i	60*
c1ccc(OCC2CCNCC2)nc1	i	i	i	i	84*
Cc1cccc(NC(=O)CSc2nnc(-c3cc(C)n(-c4ccccc4)c3C)o2)c1C	i	i	-7*	i	i
OC1(c2ccc(F)cc2)CCN(Cc2ccccc2)C1 (centres undefined)	i	i	-6*	i	i
COc1ccc(CCNC(=O)c2cc3c(=O)n4cccc(C)c4nc3n(CCCN3CCOCC3)c2=N)cc1	i	i	i	i	i
COc1ccc(C(=O)COC(=O)CCN=C2NS(=O)(=O)c3ccccc32)c(OC)c1	i	i	i	i	i
Cc1ccc(C(=O)NNC(=S)NC(=O)c2ccccc2)cc1	i	i	i	i	218*
CC(=O)Nc1cccc(-c2cc(C)c3cc4c(cc3n2)OCO4)c1	i	i	i	i	i
CCOC(=O)C1=NNC(C(=O)c2ccc(Cl)cc2)C1c1ccc(OC)cc1 (centres undefined)	15*	i	i	i	i
COc1cc(C(=O)OCC(=O)NC(N)=O)cc(CN2C(=O)c3ccccc3C2=O)c1OC	i	i	i	i	i
O=C(Cc1ccc(Cl)cc1)NNC(=S)NC(=O)c1cccs1	i	i	i	i	107*
Cc1ccc(Nc2nc(N/N=C/c3c[nH]c4ccccc34)nc(N3CCOCC3)n2)cc1	i	i	i	i	i
NC(=S)N/N=C/c1ccc(Br)o1	10*	i	i	i	i
Cc1occc1C(=O)NNC(=S)NC(=O)COc1ccc(Cl)cc1Cl	i	i	i	i	87*
CC(=O)Nc1ccc(CN2CCCC(C(=O)c3cccc(C(F)(F)F)c3)C2)cc1 (centres undefined)	i	i	i	i	88*
CCn1c(C)[n+](Cc2ccccc2)c2ccc(Cl)cc21	i	i	i	i	i
CCOC(=O)/C(=C\c1ccc(Cl)cc1)c1nc2sc(C)c(C)c2c(=O)[nH]1	11*	i	i	i	i
Clc1ccc2c(c1)CCc1cccnc1C2=C1CCNCC1	i	i	i	-5.96*	i
O=C(NNC(=S)NC(=O)c1ccccc1)c1ccc([N+](=O)[O-])cc1	i	i	i	i	56*
COc1cc(CCCN2CCNC[C@@H]2Cc2ccc(O)cc2)cc(OC)c1OC	i	i	i	i	i
CCCCCCOc1ccc(NC(=O)CC2C(=O)N(CC)C(=S)N2Cc2ccco2)cc1 (centres undefined)	i	i	i	i	i
O=C1NC(=S)S/C1=C/c1ccc(Oc2cnccn2)cc1	i	i	i	i	i
N=C1c2ccccc2CN1NC(=O)c1cccc(S(=O)(=O)N2CCCCC2)c1	i	i	i	i	49*
Cc1ccc(C(=O)OCC(=O)N2CCc3ccccc32)cc1	11*	i	i	i	i

High-throughput results (PubChem BioAssay)
